ChEMBL document CHEMBL2346503, “Synthesis and evaluation of novel (18)F-labeled spirocyclic piperidine derivatives as σ1 receptor ligands for positron emission tomography imaging” (J Med Chem, 2013)

Assays:
Blood = experiment: Biodistribution in ICR mouse blood assessed as radiotracer accumulation at 370 kBq, iv after 60 minutes by gamma-counting analysis in presence of SA4503; type: ADME, organism-based; details: in vivo, 1 h
Outline: (§1)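 Male ICR mice got saline or SA4503 (0.1 mL; 2, 5, 10 or 2.2 μmol/kg) via tail vein 5 min before 370 kBq tracer (0.1 mL) iv. They were decapitated at 60 min and tissues γ-counted. Percent change was taken against saline controls, with two-tailed Student's t test, p ≤ 0.05.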

Cortex [1] = experiment: Biodistribution in Sprague-Dawley rat cortex at 23 MBq, iv after 60 mins by microPET imaging/CT study; type: ADME, organism-based; details: in vivo, 1 h
Outline: (§2)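 Sprague-Dawley rats under isoflurane (1.5–2.5%) in oxygen received 23 MBq radiotracer (0.2 mL saline) via tail vein. Blocking animals were pre-injected with haloperidol (0.2 mL, 1 mg/kg) 5 min before the tracer. MicroPET emission was acquired for 30 min starting 60 min post-injection, followed by a 5 min CT scan; images were summed over 60–90 min.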

[2] = Drug uptake in Sprague-Dawley rat lateral ventricle at 12.2 MBq, iv after 60 mins by autoradiography; type: ADME, organism-based; details: in vivo, 1 h
Outline: (§3)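 [¹⁸F]-labelled tracer (0.2 mL, 12.2 MBq) given intravenously to conscious Sprague-Dawley rats (n = 3). Each rat was killed by cervical dislocation 60 min after injection. The brain was removed and frozen in liquid nitrogen, and 20 μm coronal sections were cut on a cryostat for ex vivo autoradiography of regional radioactivity.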

Rattus norvegicus [3] = experiment: Biodistribution in Sprague-Dawley rat pontine reticular nucleus at 23 MBq, iv after 60 mins by microPET imaging/CT study; type: ADME, organism-based; details: in vivo, 1 h; outline: as §2
Cerebellum [4] = experiment: Biodistribution in Sprague-Dawley rat cerebellum at 23 MBq, iv after 60 mins by microPET imaging/CT study; type: ADME, organism-based; details: in vivo, 1 h; outline: as §2
Brain [5] = experiment: Biodistribution in ICR mouse brain assessed as reduction in radiotracer uptake at 370 kBq, iv after 60 minutes by gamma-counting analysis in presence of (S)-(-)raclopride; type: ADME, organism-based; details: in vivo, 1 h
Outline: (§4)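 Male ICR mice got saline or a blocker (haloperidol, (S)-(−)-raclopride, fluvoxamine or tamoxifen; 0.1 mL, 2.2 μmol/kg) via tail vein 5 min before 370 kBq tracer iv. Brain was γ-counted at 60 min and compared with saline controls by two-tailed Student's t test, p ≤ 0.05.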

Cortex [6] = experiment: Drug uptake in Sprague-Dawley rat temporal cortex auditory area at 12.2 MBq, iv after 60 mins by autoradiography; type: ADME, organism-based; details: in vivo, 1 h; outline: as §3
Nucleic Acid [7] = experiment: Ratio of drug uptake in Sprague-Dawley rat interior coliculus to cerebellum at 12.2 MBq, iv after 60 mins by autoradiography; type: ADME, organism-based; details: in vivo, 1 h
Rattus norvegicus [8] = experiment: Biodistribution in Sprague-Dawley rat pontine reticular nucleus at 23 MBq, iv after 60 mins by microPET imaging/CT study in presence of haloperidol; type: ADME, organism-based; details: in vivo, 1 h; outline: as §2
Midbrain [9] = experiment: Biodistribution in Sprague-Dawley rat midbrain at 23 MBq, iv after 60 mins by microPET imaging/CT study; type: ADME, organism-based; details: in vivo, 1 h; outline: as §2
[10] = Chemical stability of the compound at room temperature up to 4 hrs; type: physicochemical
Outline: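 Radiotracer (3.7 MBq in 100 μL water) was added to 1 mL of 80% ethanol or 0.9% NaCl and held at room temperature for 4 h. Radiochemical purity was checked by HPLC at 1, 2 and 4 h.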

Cerebellum [11] = experiment: Biodistribution in Sprague-Dawley rat cerebellum at 23 MBq, iv after 60 mins by microPET imaging/CT study in presence of haloperidol; type: ADME, organism-based; details: in vivo, 1 h; outline: as §2
Midbrain [12] = experiment: Biodistribution in Sprague-Dawley rat midbrain at 23 MBq, iv after 60 mins by microPET imaging/CT study in presence of haloperidol; type: ADME, organism-based; details: in vivo, 1 h; outline: as §2
Rattus norvegicus [13] = experiment: Biodistribution in Sprague-Dawley rat olfactory bulb at 23 MBq, iv after 60 mins by microPET imaging/CT study in presence of haloperidol; type: ADME, organism-based; details: in vivo, 1 h; outline: as §2
Rattus norvegicus [14] = experiment: Biodistribution in Sprague-Dawley rat olfactory bulb at 23 MBq, iv after 60 mins by microPET imaging/CT study; type: ADME, organism-based; details: in vivo, 1 h; outline: as §2
Hypothalamus [15] = experiment: Biodistribution in Sprague-Dawley rat hypothalamus at 23 MBq, iv after 60 mins by microPET imaging/CT study; type: ADME, organism-based; details: in vivo, 1 h; outline: as §2
Spleen = experiment: Biodistribution in ICR mouse spleen assessed as reduction in radiotracer uptake at 370 kBq, iv after 60 minutes by gamma-counting analysis in presence of SA4503 relative to control; type: ADME, organism-based; parameters: scale not given: the % may be the effect or the level left; details: in vivo, 1 h
Outline: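 Male ICR mice were given saline or SA4503 (0.1 mL; 2, 5 or 10 μmol/kg) via tail vein 5 min before [18F]radiotracer (370 kBq, 0.1 mL, iv). Killed at 60 min. Organs were gamma-counted as % ID/g and reduction was computed versus saline controls. Two-tailed independent Student's t test, p ≤ 0.05.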

Nucleic Acid [16] = experiment: Ratio of drug uptake in Sprague-Dawley rat frontal cortex to cerebellum at 12.2 MBq, iv after 60 mins by autoradiography; type: ADME, organism-based; details: in vivo, 1 h
Hippocampus = experiment: Drug uptake in Sprague-Dawley rat hippocampus at 12.2 MBq, iv after 60 mins by autoradiography; type: ADME, organism-based; details: in vivo, 1 h; outline: as §3
Thalamus [17] = experiment: Biodistribution in Sprague-Dawley rat thalamus at 23 MBq, iv after 60 mins by microPET imaging/CT study in presence of haloperidol; type: ADME, organism-based; details: in vivo, 1 h; outline: as §2
Rattus norvegicus [18] = experiment: Biodistribution in Sprague-Dawley rat internal capsule at 23 MBq, iv after 60 mins by microPET imaging/CT study; type: ADME, organism-based; details: in vivo, 1 h; outline: as §2
Lung = experiment: Biodistribution in ICR mouse lung assessed as reduction in radiotracer uptake at 370 kBq, iv after 60 minutes by gamma-counting analysis in presence of SA4503 relative to control; type: ADME, organism-based; parameters: scale not given: the % may be the effect or the level left; details: in vivo, 1 h; outline: as §1
[19] = Metabolic stability in ICR mouse liver at 18.5 MBq, iv after 30 mins by HPLC analysis; type: ADME, organism-based; details: read-out: Stability
Outline: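 Male ICR mice given radiotracer iv (18.5 MBq, 0.2 mL), killed at 30 min. Brain and liver were homogenized in ice-cold PBS (0.01 M, pH 7.4) and extracted with ice-cold MeCN. Supernatants were filtered, concentrated and analysed by radio-HPLC on a C18 column, acetonitrile/water with 0.1% TFA (45:55), 1 mL/min.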

Nucleic Acid [20] = experiment: Ratio of drug uptake in Sprague-Dawley rat thalamus to cerebellum at 12.2 MBq, iv after 60 mins by autoradiography; type: ADME, organism-based; details: in vivo, 1 h
Nucleic Acid [21] = experiment: Ratio of drug uptake in Sprague-Dawley rat temporal cortex auditory area to cerebellum at 12.2 MBq, iv after 60 mins by autoradiography; type: ADME, organism-based; details: in vivo, 1 h
Thalamus [22] = experiment: Biodistribution in Sprague-Dawley rat thalamus at 23 MBq, iv after 60 mins by microPET imaging/CT study; type: ADME, organism-based; details: in vivo, 1 h; outline: as §2
Thalamus [23] = experiment: Drug uptake in Sprague-Dawley rat thalamus at 12.2 MBq, iv after 60 mins by autoradiography; type: ADME, organism-based; details: in vivo, 1 h; outline: as §3
Kidney = experiment: Biodistribution in ICR mouse kidney assessed as reduction in radiotracer uptake at 370 kBq, iv after 60 minutes by gamma-counting analysis in presence of SA4503 relative to control; type: ADME, organism-based; parameters: scale not given: the % may be the effect or the level left; details: in vivo, 1 h; outline: as §1
Hypothalamus [24] = experiment: Biodistribution in Sprague-Dawley rat hypothalamus at 23 MBq, iv after 60 mins by microPET imaging/CT study in presence of haloperidol; type: ADME, organism-based; details: in vivo, 1 h; outline: as §2
Cortex [25] = experiment: Drug uptake in Sprague-Dawley rat cortex at 12.2 MBq, iv after 60 mins by autoradiography; type: ADME, organism-based; details: in vivo, 1 h; outline: as §3
Brain [26] = experiment: Biodistribution in ICR mouse brain assessed as reduction in radiotracer uptake at 370 kBq, iv after 60 minutes by gamma-counting analysis in presence of tamoxifen; type: ADME, organism-based; details: in vivo, 1 h; outline: as §4

Drug uptake (Blood): Active
Drug uptake (Cortex [1]): Active
Drug uptake [2]: Active
Drug uptake (Rattus norvegicus [3]): Active
Drug uptake (Cerebellum [4]): Active
Drug uptake (Brain [5]): Active
Drug uptake (Cortex [6]): Active
Ratio (Nucleic Acid [7]): 1.3
Drug uptake (Rattus norvegicus [8]): Active
Drug uptake (Midbrain [9]): Active
Stability [10]: Stable
Drug uptake (Cerebellum [11]): Active
Drug uptake (Midbrain [12]): Active
Drug uptake (Rattus norvegicus [13]): Active
Drug uptake (Rattus norvegicus [14]): Active
Drug uptake (Hypothalamus [15]): Active
Activity (Spleen): 29%
Ratio (Nucleic Acid [16]): 1.5
Drug uptake (Hippocampus): Active
Drug uptake (Thalamus [17]): Active
Drug uptake (Rattus norvegicus [18]): Active
Activity (Lung): 71%
remaining at 0.5 h [19]: 40.3%
Ratio (Nucleic Acid [20]): 1.38
Ratio (Nucleic Acid [21]): 1.9
Drug uptake (Thalamus [22]): Active
Drug uptake (Thalamus [23]): Active
Activity (Kidney): 57%
Drug uptake (Hypothalamus [24]): Active
Drug uptake (Cortex [25]): Active
Drug uptake (Brain [26]): Active
Compound: [18F]CCOc1ccc(CN2CCC3(CC2)OCc2ccccc23)cc1
